Test results from ChEMBL document CHEMBL1146365, “Synthesis and biological evaluation of new N-(2-hydroxy-4(or 5)-nitro/aminophenyl)benzamides and phenylacetamides as antimicrobial agents” (2007).
Values after ≈ are worked out from the molar mass of the structure shown.

Assays:
[1] = test system: Klebsiella pneumoniae; assay: Antibacterial activity against Klebsiella pneumoniae RSHM 574 assessed after 24 hrs by serial dilution method
[2] = test system: Bacillus subtilis; assay: Antibacterial activity against Bacillus subtilis ATCC 6633 assessed after 24 hrs by serial dilution method; type: functional; details: ATCC 6633, 24 h
Outline: (§1)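 Strains were subcultured twice on MHA at 37 °C overnight. Inoculum was diluted from McFarland 0.5 to 10^5 cfu/ml, giving 10^4 cfu/ml in wells. Solvent, medium and organism-only controls were included. Incubated 37 °C, humid chamber, 24 h, in triplicate. MIC = lowest concentration with no macroscopic growth.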

[3] = test system: Candida albicans; assay: Antifungal activity against Candida albicans ATCC 10231 assessed after 48 hrs by serial dilution method; type: functional; details: ATCC 10231, 48 h
Outline: (§2)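 Broth microdilution per CLSI M27-A in RPMI-1640 with L-glutamine, MOPS-buffered pH 7, with 2-fold compound dilutions. Yeasts were subcultured twice on SDA at 35 °C for 24–48 h. Inoculum was diluted from McFarland 0.5 to 10^4 cfu/ml, giving 10^3 cfu/ml in wells. Incubated 35 °C, humid chamber, 48 h, in triplicate. MIC = lowest concentration with no macroscopic growth.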

[4] = test system: Klebsiella pneumoniae; assay: Antibacterial activity against Klebsiella pneumoniae isolate assessed after 24 hrs by serial dilution method; type: functional
Outline: as §1

[5] = test system: Escherichia coli; assay: Antibacterial activity against Escherichia coli isolate assessed after 24 hrs by serial dilution method; type: functional
Outline: as §1

[6] = test system: Staphylococcus aureus; assay: Antibacterial activity against drug-resistant Staphylococcus aureus assessed after 24 hrs by serial dilution method
[7] = test system: Escherichia coli; assay: Antibacterial activity against Escherichia coli ATCC assessed after 24 hrs by serial dilution method
[8] = test system: Bacillus subtilis; assay: Antibacterial activity against drug-resistant Bacillus subtilis assessed after 24 hrs by serial dilution method
[9] = test system: Pseudomonas aeruginosa; assay: Antibacterial activity against Pseudomonas aeruginosa isolate assessed after 24 hrs by serial dilution method; type: functional
Outline: as §1

[10] = test system: Staphylococcus aureus; assay: Antibacterial activity against Staphylococcus aureus ATCC 25923 assessed after 24 hrs by serial dilution method; type: functional; details: ATCC 25923, 24 h
Outline: as §1

[11] = test system: Candida albicans; assay: Antifungal activity against Candida albicans isolate assessed after 48 hrs by serial dilution method; type: functional
Outline: as §2

[12] = test system: Pseudomonas aeruginosa; assay: Antibacterial activity against Pseudomonas aeruginosa ATCC […] assessed after 24 hrs by serial dilution method

SMILES | MIC [1] [µg/mL] | MIC [2] [µg/mL] | MIC [3] [µg/mL] | MIC [4] [µg/mL] | MIC [5] [µg/mL] | MIC [6] [µg/mL] | MIC [7] [µg/mL] | MIC [8] [µg/mL] | MIC [9] [µg/mL] | MIC [10] [µg/mL] | MIC [11] [µg/mL] | MIC [12] [µg/mL]
CCc1ccc(C(=O)Nc2ccc([N+](=O)[O-])cc2O)cc1 | 500 (≈ 1750 µM) | 250 (≈ 873 µM) | 125 (≈ 437 µM) | 125 (≈ 437 µM) | 125 (≈ 437 µM) | 125 (≈ 437 µM) | 125 (≈ 437 µM) | 15.6 (≈ 54.5 µM) | 250 (≈ 873 µM) | 62.5 (≈ 218 µM) | 125 (≈ 437 µM) | 250 (≈ 873 µM)
O=C(Nc1cc([N+](=O)[O-])ccc1O)c1ccccc1 | 125 (≈ 484 µM) | 7.8 (≈ 30.2 µM) | 125 (≈ 484 µM) | 250 (≈ 968 µM) | 250 (≈ 968 µM) | 15.6 (≈ 60.4 µM) | 125 (≈ 484 µM) | 62.5 (≈ 242 µM) | 250 (≈ 968 µM) | 31.2 (≈ 121 µM) | 250 (≈ 968 µM) | 125 (≈ 484 µM)
Nc1ccc(O)c(NC(=O)c2ccccc2)c1 | 125 (≈ 548 µM) | 15.6 (≈ 68.3 µM) | 125 (≈ 548 µM) | 250 (≈ 1100 µM) | 250 (≈ 1100 µM) | 31.2 (≈ 137 µM) | 125 (≈ 548 µM) | 62.5 (≈ 274 µM) | 250 (≈ 1100 µM) | 31.2 (≈ 137 µM) | 125 (≈ 548 µM) | 125 (≈ 548 µM)
Cc1ccc(CC(=O)Nc2ccc([N+](=O)[O-])cc2O)cc1 | 125 (≈ 437 µM) | 125 (≈ 437 µM) | 62.5 (≈ 218 µM) | 250 (≈ 873 µM) | 250 (≈ 873 µM) | 500 (≈ 1750 µM) | 125 (≈ 437 µM) | 250 (≈ 873 µM) | 250 (≈ 873 µM) | 250 (≈ 873 µM) | 250 (≈ 873 µM) | 250 (≈ 873 µM)
Cc1ccc(CC(=O)Nc2ccc(N)cc2O)cc1 | 125 (≈ 488 µM) | 62.5 (≈ 244 µM) | 125 (≈ 488 µM) | 250 (≈ 975 µM) | 250 (≈ 975 µM) | 62.5 (≈ 244 µM) | 125 (≈ 488 µM) | 62.5 (≈ 244 µM) | 250 (≈ 975 µM) | 250 (≈ 975 µM) | 250 (≈ 975 µM) | 125 (≈ 488 µM)
Nc1ccc(NC(=O)c2ccc(F)cc2)c(O)c1 | 125 (≈ 508 µM) | 125 (≈ 508 µM) | 125 (≈ 508 µM) | 250 (≈ 1020 µM) | 250 (≈ 1020 µM) | 15.6 (≈ 63.4 µM) | 250 (≈ 1020 µM) | 125 (≈ 508 µM) | 250 (≈ 1020 µM) | 62.5 (≈ 254 µM) | 125 (≈ 508 µM) | 125 (≈ 508 µM)
